Experimental data as given in ChEMBL document CHEMBL1141111, “Synthesis and biological evaluation of spin-labeled alkylphospholipid analogs” (J Med Chem, 2005).

How the values were obtained:
[1] = (§1) Hemolytic effect (30 uM) on human erythrocytes upon incubation with lipid for 30 min in pH 7.5; type: functional
Procedure, shortened: (§2)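 Blood from a healthy donor was collected in EDTA, the plasma removed, and the cells washed in PBS. Each 1 mL sample held 8.59 × 10^7 erythrocytes in PBS (pH 7.5) with 100 µL of 5.5 mM glucose, plus free lipid (30 nmol) or liposomes (30 or 100 nmol). Samples were shaken 30 min at room temperature and spun at 840g. The supernatant was read with Drabkin's reagent at 540 nm. Results are % of Triton X-100 total lysis, in triplicate.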

[2] = (§3) Hemolytic effect (100 uM) on human erythrocytes; type: functional; procedure, shortened: as §2
Homo sapiens [3] = species: Homo sapiens; experiment: Hemolytic effect (30 uM) on human erythrocytes upon incubation with liposomes for 30 min in pH 7.5; type: functional
Procedure, shortened: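 Washed erythrocytes from a healthy donor's EDTA blood, stored at 4 °C and used within 48 h. About 8.59 × 10^7 cells in 1 mL PBS (pH 7.5) with 5.5 mM glucose solution. Extruded LUVET (SL-APL/cholesterol/dicetyl phosphate 10:10:2), 30 nmol lipid, shaken 30 min at room temperature. Supernatant read with Drabkin's reagent at 540 nm, as % of Triton X-100 lysis, in triplicate.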

MCF7 = experiment: Inhibitory concentration against MCF-7 cells gwoth; type: functional, cell-based, Homo sapiens
Procedure, shortened: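 MCF7 cells were grown in RPMI-1640 with L-glutamine and 10% heat-inactivated FCS, then seeded at 2 × 10^4 per well the day before treatment. Free or liposomal compound (APL/Ch/DCP 10:10:2, 200 nm extruded LUVs) was serially diluted 200–6.25 µM and applied for 24 h in triplicate. MTT (0.5 mg/mL) was added for 4 h, and formazan was dissolved in DMSO and read at 540 nm. IC50 comes from growth-inhibition curves versus untreated cells, mean ± SD of ≥3 independent experiments.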

Homo sapiens [4] = species: Homo sapiens; experiment: as §1; type: functional; procedure, shortened: as §2
Homo sapiens [5] = species: Homo sapiens; experiment: as §3; type: functional; procedure, shortened: as §2

SMILES | Hemolysis [1] [%] | Hemolysis [2] [%] | Hemolysis (Homo sapiens [3]) [%] | IC50 (MCF7; Homo sapiens, MCF7) [µM] | IC50 (MCF7; mcf7) [µM] | Hemolysis (Homo sapiens [4]) [%] | Hemolysis (Homo sapiens [5]) [%]
CCCCCCCCCCCCCCCCCCOP(=O)([O-])OC1CC[N+](C)(C)CC1 [PERIFOSINE] | 98.1 | 93.5 | 3.2 | 75.8 |  |  | 
CCCCC1(CCCCCCCCCCCCCOP(=O)([O-])OC2CC[N+](C)(C)CC2)OCC(C)(C)N1[O] (stereo not drawn) | 16.1 | 5.3 | 3.2 |  | 56.4 |  | 
CCCCCCCCCCCCCC1(CCCCOP(=O)([O-])OC2CC[N+](C)(C)CC2)OCC(C)(C)N1[O] (stereo not drawn) |  |  | 6.6 |  |  | 99 | 17.9
CCCCCCC1(CCCCCCCCCCCOP(=O)([O-])OCC[N+](C)(C)C)OCC(C)(C)N1[O] (stereo not drawn) |  |  | 4.9 |  |  | 98.3 | 20.3
CCCCCCCCCCCC1(CCCCCCOP(=O)([O-])OC2CC[N+](C)(C)CC2)OCC(C)(C)N1[O] (stereo not drawn) |  |  | 4.4 |  |  | 95.2 | 6.7
CCCCCCC1(CCCCCCCCCCCOP(=O)([O-])OC2CC[N+](C)(C)CC2)OCC(C)(C)N1[O] (stereo not drawn) |  |  | 4.1 |  |  | 18.3 | 5.7
CCCCCCCCC1(CCCCCCCCCOP(=O)([O-])OC2CC[N+](C)(C)CC2)OCC(C)(C)N1[O] (stereo not drawn) |  |  | 3.7 |  |  | 34.6 | 5.9
